Assay results from ChEMBL document CHEMBL5696442, “Discovery of type II inhibitors of TGFβ-activated kinase 1 (TAK1) and mitogen-activated protein kinase kinase kinase kinase 2 (MAP4K2)” (J Med Chem, 2015).

Experiments:
[1] = target: Calcium/calmodulin-dependent protein kinase kinase 2 (Homo sapiens) (UniProt Q96RR4); test: Inhibition of CaMKK2 Lys2 labeling site in human A-375 cells at 5 uM by KiNativ Profiling analysis relative to control; type: cell-based
In short: (§1)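 Live A375 melanoma cells were treated with compound at 5 or 0.5 μM. The cells were then lysed, and the lysates were labeled with a lysine-reactive ATP or ADP-biotin acyl probe (KiNativ). Inhibition is the compound's protection of each kinase labeling-site peptide from probe labeling, relative to untreated control.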

[2] = target: Serine/threonine-protein kinase 25 (Homo sapiens) (UniProt O00506); test: Inhibition of YSK1 Lys2 labeling site in human A-375 cells at 5 uM by KiNativ Profiling analysis relative to control; type: cell-based
[3] = target: Mitogen-activated protein kinase kinase kinase kinase 4 (Homo sapiens, UniProt O95819); test: Inhibition of ZC1/HGK Lys1 labeling site in human A-375 cells at 0.5 uM by KiNativ Profiling analysis relative to control; type: cell-based
[4] = target: T1, Serine/threonine-protein kinase Nek9 (Homo sapiens) (UniProt Q8TD19); test: Inhibition of NEK9 Lys1 labeling site harbouring TEDDSLVVWKEVDLTR in human A-375 cells at 0.05 uM by KiNativ Profiling analysis relative to control; type: cell-based
T1 sequence (whole entry): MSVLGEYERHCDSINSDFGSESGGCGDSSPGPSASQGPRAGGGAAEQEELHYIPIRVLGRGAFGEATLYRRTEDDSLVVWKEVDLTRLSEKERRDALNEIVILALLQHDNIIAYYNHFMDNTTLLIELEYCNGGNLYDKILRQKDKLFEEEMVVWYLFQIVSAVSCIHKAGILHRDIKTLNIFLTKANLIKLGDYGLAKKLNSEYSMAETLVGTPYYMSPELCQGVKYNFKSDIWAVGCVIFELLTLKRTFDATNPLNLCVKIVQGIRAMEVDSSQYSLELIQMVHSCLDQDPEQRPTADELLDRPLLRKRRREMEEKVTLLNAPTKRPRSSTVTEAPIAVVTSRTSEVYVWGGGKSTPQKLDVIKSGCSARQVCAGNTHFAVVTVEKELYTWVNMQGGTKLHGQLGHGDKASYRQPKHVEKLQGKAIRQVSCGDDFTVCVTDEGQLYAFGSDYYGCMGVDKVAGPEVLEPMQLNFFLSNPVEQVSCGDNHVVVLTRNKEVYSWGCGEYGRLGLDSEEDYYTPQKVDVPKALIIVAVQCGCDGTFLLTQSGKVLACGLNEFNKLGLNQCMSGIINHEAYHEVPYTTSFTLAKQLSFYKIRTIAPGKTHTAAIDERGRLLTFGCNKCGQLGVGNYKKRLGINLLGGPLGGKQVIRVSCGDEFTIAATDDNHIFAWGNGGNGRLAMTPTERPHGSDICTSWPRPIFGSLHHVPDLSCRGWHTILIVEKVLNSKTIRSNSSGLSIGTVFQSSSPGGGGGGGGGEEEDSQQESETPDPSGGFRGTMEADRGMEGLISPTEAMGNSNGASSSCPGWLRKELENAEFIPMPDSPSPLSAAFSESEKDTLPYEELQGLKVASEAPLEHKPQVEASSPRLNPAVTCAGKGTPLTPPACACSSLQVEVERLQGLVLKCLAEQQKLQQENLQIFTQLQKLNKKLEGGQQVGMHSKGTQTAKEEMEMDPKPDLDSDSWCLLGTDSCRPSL

[5] = target: Phosphatidylinositol 4,5-bisphosphate 3-kinase catalytic subunit beta isoform (Homo sapiens) (UniProt P42338); test: Inhibition of PIK3CB ATP labeling site in human A-375 cells at 0.5 uM by KiNativ Profiling analysis relative to control; type: cell-based
[6] = target: Cyclin-dependent kinase 1 (Homo sapiens) (UniProt P06493); test: Inhibition of CDC2 Lys2 labeling site harbouring VLHRDLKPQNLLIDDKGTIK in human A-375 cells at 5 uM by KiNativ Profiling analysis relative to control; type: cell-based; in short: as §1
[7] = target: Tyrosine-protein kinase ABL1 (Homo sapiens, UniProt P00519); test: Inhibition of ABL (unknown origin) ACT labeling site by KiNativ Profiling analysis
[8] = target: Dual specificity mitogen-activated protein kinase kinase 2 (Homo sapiens) (UniProt P36507); test: Inhibition of MAP2K2 Lys2 labeling site in human A-375 cells at 0.05 uM by KiNativ Profiling analysis relative to control; type: cell-based
[9] = target: Tyrosine-protein kinase Fer (Homo sapiens, UniProt P16591); test: Inhibition of FER Lys1 labeling site harbouring TSVAVKTCKEDLPQELKin human A-375 cells at 0.5 uM by KiNativ Profiling analysis relative to control; type: cell-based
[10] = target: TRAF2 and NCK-interacting protein kinase (Homo sapiens) (UniProt Q9UKE5); test: Inhibition of ZC2/TNIK Lys1 labeling site in human A-375 cells at 0.05 uM by KiNativ Profiling analysis relative to control; type: cell-based
[11] = target: 5'-AMP-activated protein kinase catalytic subunit alpha-1 (Homo sapiens) (UniProt Q13131); test: Inhibition of AMPKa1 ATP Loop labeling site in human A-375 cells at 0.5 uM by KiNativ Profiling analysis relative to control; type: cell-based
In short: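 Live A375 melanoma cells were treated with compound at 5 or 0.5 μM, then lysed. The lysates were labeled with a lysine-reactive ATP or ADP-biotin probe. Kinase protection from probe labeling was measured by KiNativ.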

[12] = target: DNA-PK/Ku70/Ku85 (Homo sapiens) (UniProt P78527+P12956+P13010); test: Inhibition of DNAPK ATP labeling site harbouring GHDEREHPFLVKGGEDLR in human A-375 cells at 0.5 uM by KiNativ Profiling analysis relative to control; type: cell-based
In short: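 Live A375 melanoma cells were treated with compound at 0.5 or 5 μM, then lysed. Lysates were labeled with a lysine-reactive ATP or ADP-biotin probe. The read-out was protection of each kinase probe-labeling site from labeling, relative to control.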

TRAF2 and NCK-interacting protein kinase (Homo sapiens), sequence (Q9UKE5 whole entry, looked up): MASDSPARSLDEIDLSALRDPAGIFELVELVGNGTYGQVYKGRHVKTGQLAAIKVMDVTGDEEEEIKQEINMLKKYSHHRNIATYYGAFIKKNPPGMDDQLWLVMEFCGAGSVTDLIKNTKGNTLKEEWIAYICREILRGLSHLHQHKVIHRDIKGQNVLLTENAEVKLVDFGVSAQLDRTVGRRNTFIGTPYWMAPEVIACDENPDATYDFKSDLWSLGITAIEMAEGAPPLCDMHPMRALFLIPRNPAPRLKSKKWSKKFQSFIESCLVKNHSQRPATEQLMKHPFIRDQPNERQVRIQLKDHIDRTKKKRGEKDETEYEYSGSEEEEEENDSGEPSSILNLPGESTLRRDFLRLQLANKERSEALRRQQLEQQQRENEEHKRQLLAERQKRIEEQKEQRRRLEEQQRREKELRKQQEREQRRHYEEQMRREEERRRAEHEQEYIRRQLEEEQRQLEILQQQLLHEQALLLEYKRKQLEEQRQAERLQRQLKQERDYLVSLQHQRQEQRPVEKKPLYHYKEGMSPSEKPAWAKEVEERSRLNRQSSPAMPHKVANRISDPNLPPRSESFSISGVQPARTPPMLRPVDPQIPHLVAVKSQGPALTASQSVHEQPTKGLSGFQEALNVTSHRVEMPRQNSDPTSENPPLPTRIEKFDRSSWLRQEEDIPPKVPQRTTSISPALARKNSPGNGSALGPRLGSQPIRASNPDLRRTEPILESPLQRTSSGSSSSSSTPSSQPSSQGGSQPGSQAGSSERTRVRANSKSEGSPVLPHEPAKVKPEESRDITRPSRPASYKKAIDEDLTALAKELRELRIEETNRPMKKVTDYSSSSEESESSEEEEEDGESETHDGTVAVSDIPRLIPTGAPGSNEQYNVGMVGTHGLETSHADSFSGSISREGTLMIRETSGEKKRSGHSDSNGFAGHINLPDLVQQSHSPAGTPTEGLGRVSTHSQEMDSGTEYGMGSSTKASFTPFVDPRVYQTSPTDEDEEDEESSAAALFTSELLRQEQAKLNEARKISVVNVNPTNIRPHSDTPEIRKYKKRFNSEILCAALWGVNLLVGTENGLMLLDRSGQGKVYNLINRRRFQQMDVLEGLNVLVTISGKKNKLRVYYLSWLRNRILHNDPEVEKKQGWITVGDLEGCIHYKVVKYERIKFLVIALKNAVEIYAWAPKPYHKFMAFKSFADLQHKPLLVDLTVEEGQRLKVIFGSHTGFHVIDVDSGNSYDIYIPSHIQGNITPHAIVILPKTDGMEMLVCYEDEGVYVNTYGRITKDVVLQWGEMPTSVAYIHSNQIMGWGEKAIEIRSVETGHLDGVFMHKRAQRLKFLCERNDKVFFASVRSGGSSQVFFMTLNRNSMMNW
Calcium/calmodulin-dependent protein kinase kinase 2 (Homo sapiens), sequence (Q96RR4 2-588 limits assumed): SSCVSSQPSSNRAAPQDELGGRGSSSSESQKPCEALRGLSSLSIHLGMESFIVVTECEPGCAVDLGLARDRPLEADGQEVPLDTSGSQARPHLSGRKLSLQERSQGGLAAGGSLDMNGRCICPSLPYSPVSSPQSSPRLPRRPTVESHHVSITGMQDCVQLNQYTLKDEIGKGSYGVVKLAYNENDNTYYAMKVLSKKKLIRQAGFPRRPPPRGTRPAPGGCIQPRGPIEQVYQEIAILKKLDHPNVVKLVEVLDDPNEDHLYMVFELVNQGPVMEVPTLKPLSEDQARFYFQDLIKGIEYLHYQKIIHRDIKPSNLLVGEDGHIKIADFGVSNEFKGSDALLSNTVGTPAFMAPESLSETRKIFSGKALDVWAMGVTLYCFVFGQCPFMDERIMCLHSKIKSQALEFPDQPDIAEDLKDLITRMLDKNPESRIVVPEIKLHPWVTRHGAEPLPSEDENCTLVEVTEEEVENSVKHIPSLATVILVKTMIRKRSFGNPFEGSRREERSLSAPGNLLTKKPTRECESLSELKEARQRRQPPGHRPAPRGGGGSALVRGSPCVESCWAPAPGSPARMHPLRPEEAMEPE
Tyrosine-protein kinase ABL1, sequence (P00519 whole entry): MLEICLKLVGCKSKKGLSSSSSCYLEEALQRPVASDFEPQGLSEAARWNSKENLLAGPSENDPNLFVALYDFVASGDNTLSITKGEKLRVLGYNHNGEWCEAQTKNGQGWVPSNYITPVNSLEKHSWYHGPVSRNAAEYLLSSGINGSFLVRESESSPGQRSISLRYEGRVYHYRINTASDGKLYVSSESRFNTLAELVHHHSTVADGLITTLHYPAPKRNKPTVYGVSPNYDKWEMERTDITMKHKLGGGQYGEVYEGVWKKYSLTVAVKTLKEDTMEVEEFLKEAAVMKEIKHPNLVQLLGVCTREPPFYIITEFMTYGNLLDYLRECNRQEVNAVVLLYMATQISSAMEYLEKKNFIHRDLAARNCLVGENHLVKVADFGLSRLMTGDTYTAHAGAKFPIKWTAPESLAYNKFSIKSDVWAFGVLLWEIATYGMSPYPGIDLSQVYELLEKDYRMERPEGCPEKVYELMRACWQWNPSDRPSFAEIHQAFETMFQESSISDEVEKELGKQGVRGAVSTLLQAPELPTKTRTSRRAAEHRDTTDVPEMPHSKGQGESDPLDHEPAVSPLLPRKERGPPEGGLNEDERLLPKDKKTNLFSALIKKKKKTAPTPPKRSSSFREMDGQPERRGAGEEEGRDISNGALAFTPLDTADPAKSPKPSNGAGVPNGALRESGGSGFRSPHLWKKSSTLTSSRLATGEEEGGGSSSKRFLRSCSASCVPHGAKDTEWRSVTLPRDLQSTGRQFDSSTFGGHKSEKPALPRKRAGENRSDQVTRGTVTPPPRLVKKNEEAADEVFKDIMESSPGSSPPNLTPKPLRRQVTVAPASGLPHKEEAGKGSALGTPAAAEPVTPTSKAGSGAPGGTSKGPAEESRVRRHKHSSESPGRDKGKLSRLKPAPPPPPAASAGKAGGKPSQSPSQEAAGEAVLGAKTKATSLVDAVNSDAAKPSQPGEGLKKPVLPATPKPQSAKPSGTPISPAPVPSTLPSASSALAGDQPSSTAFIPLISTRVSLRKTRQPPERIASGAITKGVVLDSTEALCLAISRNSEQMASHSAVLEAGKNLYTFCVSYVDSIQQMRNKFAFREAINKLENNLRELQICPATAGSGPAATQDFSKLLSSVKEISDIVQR
Cyclin-dependent kinase 1 (Homo sapiens), sequence (P06493 whole entry, looked up): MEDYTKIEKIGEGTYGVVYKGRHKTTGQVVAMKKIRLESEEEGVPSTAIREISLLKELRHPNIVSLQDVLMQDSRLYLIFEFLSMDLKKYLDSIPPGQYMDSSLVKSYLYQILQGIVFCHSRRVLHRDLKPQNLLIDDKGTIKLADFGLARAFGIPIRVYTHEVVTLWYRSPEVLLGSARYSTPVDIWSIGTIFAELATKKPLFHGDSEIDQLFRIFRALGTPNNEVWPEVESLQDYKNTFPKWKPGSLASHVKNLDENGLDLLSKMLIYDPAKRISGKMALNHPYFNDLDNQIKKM
Phosphatidylinositol 4,5-bisphosphate 3-kinase catalytic subunit beta isoform (Homo sapiens), sequence (P42338 whole entry, looked up, canonical isoform): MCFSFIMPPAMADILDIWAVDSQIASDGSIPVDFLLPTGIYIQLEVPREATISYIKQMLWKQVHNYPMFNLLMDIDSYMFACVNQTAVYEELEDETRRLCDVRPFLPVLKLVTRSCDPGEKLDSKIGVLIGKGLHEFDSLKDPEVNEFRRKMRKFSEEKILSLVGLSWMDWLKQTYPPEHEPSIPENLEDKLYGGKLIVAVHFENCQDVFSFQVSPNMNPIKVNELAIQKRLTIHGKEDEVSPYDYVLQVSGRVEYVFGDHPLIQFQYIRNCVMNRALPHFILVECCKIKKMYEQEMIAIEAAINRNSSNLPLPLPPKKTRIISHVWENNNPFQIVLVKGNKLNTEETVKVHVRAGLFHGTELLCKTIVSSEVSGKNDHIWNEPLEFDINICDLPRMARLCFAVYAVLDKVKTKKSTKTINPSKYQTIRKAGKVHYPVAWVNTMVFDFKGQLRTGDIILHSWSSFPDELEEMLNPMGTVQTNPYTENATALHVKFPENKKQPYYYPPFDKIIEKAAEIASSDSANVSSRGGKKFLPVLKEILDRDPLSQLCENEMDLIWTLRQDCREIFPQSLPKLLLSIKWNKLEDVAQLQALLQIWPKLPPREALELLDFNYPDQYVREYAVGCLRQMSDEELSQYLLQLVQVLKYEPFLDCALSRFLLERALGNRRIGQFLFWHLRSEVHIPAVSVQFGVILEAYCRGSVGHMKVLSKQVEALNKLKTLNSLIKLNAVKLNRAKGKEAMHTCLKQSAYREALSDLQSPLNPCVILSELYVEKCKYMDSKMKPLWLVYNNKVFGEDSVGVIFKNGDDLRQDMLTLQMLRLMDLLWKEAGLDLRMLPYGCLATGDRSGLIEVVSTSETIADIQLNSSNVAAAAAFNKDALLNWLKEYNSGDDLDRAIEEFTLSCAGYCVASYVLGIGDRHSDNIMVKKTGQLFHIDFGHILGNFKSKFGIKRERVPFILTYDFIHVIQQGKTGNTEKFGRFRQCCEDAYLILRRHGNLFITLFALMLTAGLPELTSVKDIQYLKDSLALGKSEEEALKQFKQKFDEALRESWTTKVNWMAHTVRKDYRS
Serine/threonine-protein kinase 25 (Homo sapiens), sequence (O00506 whole entry, looked up): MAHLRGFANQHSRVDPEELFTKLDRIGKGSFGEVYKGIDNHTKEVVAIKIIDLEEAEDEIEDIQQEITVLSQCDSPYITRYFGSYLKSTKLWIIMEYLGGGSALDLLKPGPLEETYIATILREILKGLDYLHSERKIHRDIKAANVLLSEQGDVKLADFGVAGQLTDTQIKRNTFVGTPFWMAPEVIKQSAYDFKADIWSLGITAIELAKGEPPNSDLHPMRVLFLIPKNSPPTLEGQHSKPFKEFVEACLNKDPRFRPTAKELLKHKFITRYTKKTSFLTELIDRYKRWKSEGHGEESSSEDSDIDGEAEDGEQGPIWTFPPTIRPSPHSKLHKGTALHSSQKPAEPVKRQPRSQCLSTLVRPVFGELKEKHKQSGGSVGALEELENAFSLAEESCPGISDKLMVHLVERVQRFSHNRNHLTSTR

| Structure (SMILES) | inhibition [1] | inhibition [2] | inhibition [3] | inhibition [4] | inhibition [5] | inhibition [6] | IC50 [7] | inhibition [8] | inhibition [9] | inhibition [10] | inhibition [11] | inhibition [12] |
| --- | --- | --- | --- | --- | --- | --- | --- | --- | --- | --- | --- | --- |
| CCN1CCN(Cc2ccc(NC(=O)c3ccc(C)c(/C=C/c4cnc5[nH]ccc5c4OC)c3)cc2C(F)(F)F)CC1 | 3.9% | 20.9% | 26.3% | -2.6% | 37.6% | -3.1% | 51.5 nM | -8.3% | 23.3% | 57.6% | -2.7% | 9.6% |
| CCN1CCN(Cc2ccc(NC(=O)c3ccc(C)c(Oc4ccnc5[nH]ccc45)c3)cc2C(F)(F)F)CC1 | 34.8% | 15.4% | 75.6% | 18.9% | 8.8% | 34.7% | 75.2 nM | 6.1% | 88.5% | 42.6% | -0.8% | 3.6% |
